Molecules are shown by their SMILES. Calls of active or inactive are those of the source. The rule behind the calls is not given here.

These results are taken from ChEMBL document CHEMBL3232842, “Synthesis and pharmacological evaluation of novel limonin derivatives as anti-inflammatory and analgesic agents with high water solubility” (Bioorg Med Chem Lett, 2014).

Data set [1] is described as follows: Dissociation constant, pKa of the compound. It counts as physicochemical.
Data set [2] is described as follows: Partition coefficient, log D of the compound at pH 7.4. Format: physicochemical. The note with it: octanol/water.
Data set [3] can be described thus: Intrinsic aqueous solubility of the compound. Format: physicochemical. To be noted: read-out: Intrinsic_solubility. Put shortly:
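Determined on a Gemini Profiler by potentiometric titration (Avdeef–Bucher method), which also gave pKa; logD at pH 7.4.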

For data set [4], the system named is Mus musculus. As to the kind of experiment: Analgesic activity in mouse assessed as inhibition of acetic acid-induced writhing at 70 mg/kg, ig administered 1 hr before acetic acid challenge measured after 15 mins. To be noted: po, route intragastric. Format: functional. Put shortly:
(§1)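 Mice dosed by gavage with compound suspended in 0.5% CMC-Na; the model group got vehicle only. 1 h later, 0.7% acetic acid in saline was injected i.p. at 0.1 ml/10 g body weight. Writhes were counted 15 min after the stimulus. Results are mean ± SEM, n = 8.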

Data set [5] concerns Mus musculus. The data set is described as follows: Analgesic activity in mouse assessed as increase in tail-curl latency time at 100 mg/kg, ig measured after 60 mins by tail-immersion test. Format: functional, organism-based. On the set-up: dose 100 mg/kg. The gist of the method:
(§2)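 Mice dosed by gavage with 100 mg/kg suspended in 0.5% CMC-Na. Tail-curl latency in the tail-immersion test was recorded before dosing and at 30, 60, 90 and 120 min afterward. Results are given as mean ± SEM (n = 8), with one-way ANOVA against control.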

For data set [6], the system named is Mus musculus. The data set is described as follows: Antiinflammatory activity in mouse assessed as xylene-induced ear swollen extent at 100 mg/kg, ig administered 90 mins prior to xylene challenge measured after 30 mins (reference value: 132.8 +/-16.3%). Format: functional. The note with it: route intragastric. The gist of the method:
(§3)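 Mice were given compound by gavage as a suspension in 0.5% CMC-Na; the vehicle group got 0.5% CMC-Na. 90 min later, 25 µl xylene was applied to both surfaces of the right ear, with the left ear as control. Mice were killed 30 min later. 8 mm punches were taken from both ears and weighed, and swelling was expressed relative to the left ear weight. Results are mean ± SEM, n = 8.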

Data set [7] has as its system Mus musculus. As to the kind of experiment: Antiinflammatory activity in mouse assessed as inhibition of xylene-induced ear swelling at 100 mg/kg, ig administered 90 mins prior to xylene challenge measured after 30 mins. To be noted: po, route intragastric. Format: functional. The gist of the method: as §3
For data set [8], the system named is Mus musculus. The data set is described as follows: Analgesic activity in mouse assessed as increase in tail-curl latency time at 100 mg/kg, ig measured after 30 to 90 mins by tail-immersion test. Format: functional, organism-based. Set-up: dose 100 mg/kg. Put shortly: as §2
Data set [9] has as its system Mus musculus. As to the kind of experiment: Analgesic activity in mouse assessed as increase in tail-curl latency time at 100 mg/kg, ig measured after 90 mins by tail-immersion test. Format: functional, organism-based. Set-up: dose 100 mg/kg. The gist of the method:
as §2

A short description of data set [10]: Equilibrium solubility of the compound by classical saturation shake flask method. It counts as physicochemical. The gist of the method:
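Equilibrium solubility measured by the classical saturation shake-flask method.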

Data set [11] relates to Mus musculus. The data set is described as follows: Analgesic activity in mouse assessed as increase in tail-curl latency time at 100 mg/kg, ig measured after 30 to 120 mins by tail-immersion test. It counts as functional, organism-based. On the set-up: dose 100 mg/kg. Put shortly:
as §2

The species entered for data set [12] is Mus musculus. As to the kind of experiment: animal or person. To be noted: Ear, po, read-out: INH.
Data set [13] deals with Mus musculus. The data set is described as follows: Analgesic activity in mouse assessed as inhibition of acetic acid-induced writhing at 200 mg/kg, ig administered 1 hr before acetic acid challenge measured after 15 mins. Format: functional. The note with it: po, route intragastric. The gist of the method: as §1

The molecule `CN(C)CCCO/N=C1/C[C@H]2C(C)(C)O[C@H]3CC(=O)OC[C@]32[C@H]2CC[C@]3(C)C(=CC(=O)O[C@H]3c3ccoc3)[C@]12C.Cl` had a pKa in data set [1] of 9.39. Further, the logD in data set [2] was 0.19. The solubility in data set [3] worked out at 9.4 mg/mL. The inhibition in vivo at 70 mg/kg with Mus musculus [4] came out at 60.7%. Also, the outcome with Mus musculus [5] was Active. Further, the Ear swelling extent with Mus musculus [6] was found to be 97.8%. The inhibition in vivo at 100 mg/kg in the data set on Mus musculus [7] was determined as 26.4%.

Take `CC1(C)O[C@H]2CC(=O)OC[C@]23[C@H]2CC[C@]4(C)C(=CC(=O)O[C@H]4c4ccoc4)[C@]2(C)/C(=N\OCCN2CCCCC2)C[C@@H]13.Cl`: the pKa in data set [1] is 8.52. This molecule showed a logD in [2] of 0.81. The solubility in data set [3] was determined as 19.8 mg/mL. Moreover, the inhibition in vivo at 70 mg/kg in the data set with Mus musculus [4] came to 44.3%. Moreover, the result in the data set with Mus musculus [5] was Active. The Ear swelling extent in the data set with Mus musculus [6] was determined as 99.1%. Further, the inhibition in vivo at 100 mg/kg with Mus musculus [7] worked out at 25.4%.

In the case of `CC1(C)O[C@H]2CC(=O)OC[C@]23[C@H]2CC[C@@]4(C)[C@H](c5ccoc5)OC(=O)[C@H]5O[C@]54[C@]2(C)/C(=N\OCCN2CCCCC2)C[C@@H]13.Cl`, the pKa in data set [1] was determined as 8.87. In addition, the log distribution coefficient (logD) in data set [2] is 0.44. Further, the solubility in data set [3] worked out at 25.3 mg/mL. In addition, in the data set on Mus musculus [4], the inhibition in vivo at 70 mg/kg amounted to 70.5%. Further, the outcome in the data set on Mus musculus [8] and in the data set with Mus musculus [5] was Active. Besides, the Ear swelling extent with Mus musculus [6] came out at 60.1%. For the same molecule, the inhibition in vivo at 100 mg/kg with Mus musculus [7] is 54.8%.

In data set [1], `CC1(C)O[C@H]2CC(=O)OC[C@]23[C@H]2CC[C@@]4(C)[C@H](c5ccoc5)OC(=O)[C@H]5O[C@]54[C@]2(C)/C(=N\OCCN2CCOCC2)C[C@@H]13.Cl` returned a pKa of 6.11. The logD in [2] is 2.45. For the same molecule, the solubility in data set [3] turned out to be 4.5 mg/mL. Further, the inhibition in vivo at 70 mg/kg in the data set with Mus musculus [4] was 58%. Moreover, the outcome with Mus musculus [8] was Active. In addition, in the data set with Mus musculus [6], the Ear swelling extent is 62.4%. Further, the inhibition in vivo at 100 mg/kg with Mus musculus [7] worked out at 53%.

In turn, `CC1(C)O[C@H]2CC(=O)OC[C@]23[C@H]2CC[C@]4(C)C(=CC(=O)O[C@H]4c4ccoc4)[C@]2(C)/C(=N\OCCN2CCOCC2)C[C@@H]13.Cl` yielded a pKa in data set [1] of 6.84. In [2], this molecule yielded a pH-dependent lipophilicity (logD) of 2.52. Besides, the solubility in [3] came to 2.1 mg/mL. Also, in the data set on Mus musculus [4], the inhibition in vivo at 70 mg/kg worked out at 50%. Also, in the data set on Mus musculus [5], the result was Active. Moreover, the Ear swelling extent in the data set on Mus musculus [6] is 96.1%. Also, the inhibition in vivo at 100 mg/kg in the data set on Mus musculus [7] was 27.6%.

`CCN(CC)CCO/N=C1/C[C@H]2C(C)(C)O[C@H]3CC(=O)OC[C@]32[C@H]2CC[C@@]3(C)[C@H](c4ccoc4)OC(=O)[C@H]4O[C@]43[C@]12C.Cl` yielded a pKa in [1] of 9.17. The same molecule registered a logD in data set [2] of 0.26. For the same molecule, in data set [3], the solubility worked out at 14.5 mg/mL. Moreover, the inhibition in vivo at 70 mg/kg with Mus musculus [4] came out at 80%. Moreover, the result in the data set with Mus musculus [8] and with Mus musculus [9] was Active. Besides, the Ear swelling extent in the data set on Mus musculus [6] stood at 32.6%. In the data set with Mus musculus [7], the inhibition in vivo at 100 mg/kg was found to be 75.5%.

On to `CC1(C)O[C@H]2CC(=O)OC[C@]23[C@H]2CC[C@@]4(C)[C@H](c5ccoc5)OC(=O)[C@H]5O[C@]54[C@]2(C)C(=O)C[C@@H]13` [LIMONIN], for which, in data set [10], the solubility (thermodynamic) is less than 0.005 mg/mL. Also, the inhibition in vivo at 70 mg/kg with Mus musculus [4] amounted to 45.9%. The Ear swelling extent with Mus musculus [6] is reported as 89.3%. Further, the inhibition in vivo at 100 mg/kg with Mus musculus [7] stood at 32.7%.

With `CN(C)CCO/N=C1/C[C@H]2C(C)(C)O[C@H]3CC(=O)OC[C@]32[C@H]2CC[C@@]3(C)[C@H](c4ccoc4)OC(=O)[C@H]4O[C@]43[C@]12C.Cl`, the pKa in data set [1] was 8.78. The logD in [2] came out at 0.59. The solubility in data set [3] was 17.8 mg/mL. Besides, the inhibition in vivo at 70 mg/kg in the data set on Mus musculus [4] turned out to be 68.6%. Besides, in the data set on Mus musculus [8], the result was Active. In addition, the Ear swelling extent in the data set on Mus musculus [6] was 72.4%. The inhibition in vivo at 100 mg/kg with Mus musculus [7] stood at 45.5%.

Consider `CC1(C)O[C@H]2CC(=O)OC[C@@]23[C@H]1CC(=O)[C@@]1(C)C2=CC(=O)O[C@H](c4ccoc4)[C@]2(C)CC[C@@H]13` [DESOXYLIMONIN], for which the solubility (thermodynamic) in data set [10] was less than 0.005 mg/mL. Moreover, the inhibition in vivo at 70 mg/kg in the data set with Mus musculus [4] stood at 24.6%. For the same molecule, in the data set with Mus musculus [6], the Ear swelling extent came out at 111.7%. Further, the inhibition in vivo at 100 mg/kg in the data set on Mus musculus [7] was found to be 15.9%. Also, in the data set on Mus musculus [11], the result was inactive.

In [1], `CCN(CC)CCO/N=C1/C[C@H]2C(C)(C)O[C@H]3CC(=O)OC[C@]32[C@H]2CC[C@]3(C)C(=CC(=O)O[C@H]3c3ccoc3)[C@]12C.Cl` yielded a pKa of 9.49. The molecule also came in with a logD in [2] of 0.57. The solubility in data set [3] is 1.9 mg/mL. The inhibition in vivo at 70 mg/kg with Mus musculus [4] stood at 33.2%. For the same molecule, the result in the data set with Mus musculus [5] was Active. Also, the Ear swelling extent in the data set with Mus musculus [6] is 108.2%. Further, the inhibition in vivo at 100 mg/kg with Mus musculus [7] came out at 18.4%.

Regarding `COc1ccc2cc([C@H](C)C(=O)O)ccc2c1` [NAPROXEN], the inhibition in vivo at 150 mg/kg in the data set listed under Mus musculus [12] was determined as 36.6%.

On to `CN(C)CCO/N=C1/C[C@H]2C(C)(C)O[C@H]3CC(=O)OC[C@]32[C@H]2CC[C@]3(C)C(=CC(=O)O[C@H]3c3ccoc3)[C@]12C.Cl`, for which the pKa in data set [1] was determined as 8.88. Moreover, in data set [2], the logD stood at 0.32. Also, the solubility in data set [3] was found to be 28.9 mg/mL. Also, the inhibition in vivo at 70 mg/kg with Mus musculus [4] was determined as 30%. In addition, the result in the data set with Mus musculus [5] was Active. In the data set with Mus musculus [6], the Ear swelling extent is 100.2%. Besides, the inhibition in vivo at 100 mg/kg in the data set with Mus musculus [7] came out at 24.6%.

For the molecule `CN(C)CCCO/N=C1/C[C@H]2C(C)(C)O[C@H]3CC(=O)OC[C@]32[C@H]2CC[C@@]3(C)[C@H](c4ccoc4)OC(=O)[C@H]4O[C@]43[C@]12C.Cl`, in data set [1], the pKa turned out to be 9.28. The log distribution coefficient (logD) in data set [2] stood at 0.37. For the same molecule, the solubility in data set [3] is 9.6 mg/mL. Moreover, the inhibition in vivo at 70 mg/kg in the data set with Mus musculus [4] was determined as 64.1%. The result in the data set on Mus musculus [8] was Active. Besides, the Ear swelling extent with Mus musculus [6] is reported as 71.6%. Also, in the data set with Mus musculus [7], the inhibition in vivo at 100 mg/kg turned out to be 46.1%.

As for `CC(=O)Oc1ccccc1C(=O)O` [ASPIRIN], the inhibition in vivo at 200 mg/kg in the data set on Mus musculus [13] was 71.8%.
